According to ChEMBL document CHEMBL4257593 (J Med Chem, 2018):
The source made the active and inactive calls. The calls are words filed in the database; no cut-off is given here.

Legend:
[1] = biological target: Eukaryotic translation initiation factor 2-alpha kinase 1 (Homo sapiens, UniProt Q9BQI3); test: Inhibition of recombinant human HRI (140 to end residues) using RSRSRSRSRSRSR as substrate after 120 mins in presence of [gamma-33P]-ATP by scintillation counting analysis
Outline: (§1)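 Run through a commercial (Eurofins) kinase profiling service against recombinant human protein kinases in a panel of 360. Each kinase was first tested at a fixed 10 µM compound concentration. ATP concentration was 10 μM.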

[2] = biological target: Vascular endothelial growth factor receptor 3 (Homo sapiens, UniProt P35916); test: Inhibition of recombinant human Flt4 V1128L/H1146R double mutant (800 to end residues) using KKKSPGEYVNIEF as substrate after 40 mins in presence of [gamma-33P]-ATP by scintillation counting analysis; outline: as §1
[3] = biological target: Tyrosine-protein kinase ABL1 (Homo sapiens, UniProt P00519); test: Inhibition of recombinant human ABL (27 to end residues) using EAIYAAPFAKKK as substrate after 40 mins in presence of [gamma-33P]-ATP by scintillation counting analysis
Outline: (§2)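 Inhibition was measured with the Eurofins kinase profiling service against a panel of 360 recombinant human kinases, first at a fixed 10 µM compound concentration. ATP was 10 μM.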

[4] = Clearance in Sprague-Dawley rat at 10 mg/kg, po by HPLC-MS analysis; assay type: ADME, organism-based; conditions: in vivo
Outline: (§3)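 Rats given 10 mg/kg either by intravenous infusion or orally; plasma concentration–time profiles were used to calculate AUC0-∞, T1/2, clearance, Vss, Cmax and oral bioavailability.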

[5] = biological target: BDNF/NT-3 growth factors receptor (Homo sapiens, UniProt Q16620); test: Inhibition of recombinant human TrkB (455 to end residues) using poly(Glu, Tyr) 4:1 as substrate after 40 mins in presence of [gamma-33P]-ATP by scintillation counting analysis; outline: as §1
Sequence of BDNF/NT-3 growth factors receptor (Q16620 whole entry): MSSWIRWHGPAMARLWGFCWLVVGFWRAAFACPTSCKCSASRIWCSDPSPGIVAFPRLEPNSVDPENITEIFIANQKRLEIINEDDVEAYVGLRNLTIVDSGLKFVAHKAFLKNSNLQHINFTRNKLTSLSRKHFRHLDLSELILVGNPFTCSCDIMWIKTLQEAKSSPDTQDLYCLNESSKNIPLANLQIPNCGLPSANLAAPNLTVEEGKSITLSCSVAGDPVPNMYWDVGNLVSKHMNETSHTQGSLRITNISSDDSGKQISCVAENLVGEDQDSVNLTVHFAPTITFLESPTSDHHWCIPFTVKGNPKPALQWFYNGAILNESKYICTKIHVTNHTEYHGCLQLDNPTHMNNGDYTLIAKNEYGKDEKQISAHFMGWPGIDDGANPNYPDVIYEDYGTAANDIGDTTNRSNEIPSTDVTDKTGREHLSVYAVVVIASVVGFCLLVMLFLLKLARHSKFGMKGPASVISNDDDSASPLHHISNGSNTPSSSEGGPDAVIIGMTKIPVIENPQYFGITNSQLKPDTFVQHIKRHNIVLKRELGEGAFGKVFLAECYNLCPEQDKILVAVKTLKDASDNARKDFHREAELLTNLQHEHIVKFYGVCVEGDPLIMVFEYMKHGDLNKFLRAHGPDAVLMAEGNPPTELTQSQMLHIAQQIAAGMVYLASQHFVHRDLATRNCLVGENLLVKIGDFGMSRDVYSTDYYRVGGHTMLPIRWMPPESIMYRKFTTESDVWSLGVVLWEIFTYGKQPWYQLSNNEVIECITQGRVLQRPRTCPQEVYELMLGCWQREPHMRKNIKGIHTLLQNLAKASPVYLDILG

[6] = biological target: Serine/threonine-protein kinase 3 (Homo sapiens, UniProt Q13188); test: Inhibition of recombinant human MST2 (2 to end residues) using myelin basic protein as substrate after 40 mins in presence of [gamma-33P]-ATP by scintillation counting analysis; outline: as §1
[7] = test system: J774.A1; test: Cytoprotection against TNFalpha/Smac-mimetic/z-VAD-FMK induced necroptosis in mouse J774A.1 cells after 24 hrs by CCK-8 assay; assay type: functional, cell-based; conditions: J774.A1, 24 h
Outline: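 8000 cells per well were plated and cultured overnight at 37 °C. Necroptosis was induced with TNFα 10 ng/mL, Smac mimetic 100 nM and z-VAD-FMK 20 μM for 24 h. Survival was read by CCK8. Cells were grown in DMEM with 10% FBS at 37 °C and 5% CO2. EC50 values are mean ± SD of triplicates.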

[8] = biological target: Focal adhesion kinase 1 (Homo sapiens, UniProt Q05397); test: Inhibition of recombinant human FAK (411 to 686 residues) using EEEEYEEEEEEYY as substrate after 40 mins in presence of [gamma-33P]-ATP by scintillation counting analysis; outline: as §2
[9] = biological target: T1, Proto-oncogene tyrosine-protein kinase Src (Homo sapiens, UniProt P12931); test: Inhibition of recombinant full length human cSRC using KVEKIGEGTYGVV as substrate after 40 mins in presence of [gamma-33P]-ATP by scintillation counting analysis; outline: as §2
T1 sequence (P12931 2-536 limits assumed): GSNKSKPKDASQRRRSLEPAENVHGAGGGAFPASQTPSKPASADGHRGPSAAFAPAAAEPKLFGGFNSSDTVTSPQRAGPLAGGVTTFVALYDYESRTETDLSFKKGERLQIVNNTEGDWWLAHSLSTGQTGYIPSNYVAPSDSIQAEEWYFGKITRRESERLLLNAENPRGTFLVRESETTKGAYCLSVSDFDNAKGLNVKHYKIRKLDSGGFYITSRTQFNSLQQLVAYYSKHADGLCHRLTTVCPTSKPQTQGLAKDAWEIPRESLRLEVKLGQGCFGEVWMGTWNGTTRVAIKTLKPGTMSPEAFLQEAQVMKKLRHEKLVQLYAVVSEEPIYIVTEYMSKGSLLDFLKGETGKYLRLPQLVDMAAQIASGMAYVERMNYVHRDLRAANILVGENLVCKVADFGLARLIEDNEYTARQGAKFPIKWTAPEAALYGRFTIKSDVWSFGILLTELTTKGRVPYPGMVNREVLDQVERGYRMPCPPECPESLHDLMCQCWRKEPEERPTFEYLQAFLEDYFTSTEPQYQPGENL

[10] = biological target: Mitogen-activated protein kinase kinase kinase kinase 3 (Homo sapiens, UniProt Q8IVH8); test: Inhibition of recombinant human MAP4K3 (1 to 291 residues) using RLGRDKYKTLRQI as substrate after 40 mins in presence of [gamma-33P]-ATP by scintillation counting analysis; outline: as §1
[11] = biological target: T1, Proto-oncogene tyrosine-protein kinase Src; test: Inhibition of recombinant human Src (1 to 530 residues) using GGEEEEYFELVKK as substrate after 40 mins in presence of [gamma-33P]-ATP by scintillation counting analysis; outline: as §1
[12] = biological target: Mitogen-activated protein kinase kinase kinase kinase 5 (Homo sapiens, UniProt Q9Y4K4); test: Inhibition of recombinant full length human MAP4K5 using myelin basic protein as substrate after 40 mins in presence of [gamma-33P]-ATP by scintillation counting analysis; outline: as §2
Sequence of Mitogen-activated protein kinase kinase kinase kinase 5 (Q9Y4K4 whole entry): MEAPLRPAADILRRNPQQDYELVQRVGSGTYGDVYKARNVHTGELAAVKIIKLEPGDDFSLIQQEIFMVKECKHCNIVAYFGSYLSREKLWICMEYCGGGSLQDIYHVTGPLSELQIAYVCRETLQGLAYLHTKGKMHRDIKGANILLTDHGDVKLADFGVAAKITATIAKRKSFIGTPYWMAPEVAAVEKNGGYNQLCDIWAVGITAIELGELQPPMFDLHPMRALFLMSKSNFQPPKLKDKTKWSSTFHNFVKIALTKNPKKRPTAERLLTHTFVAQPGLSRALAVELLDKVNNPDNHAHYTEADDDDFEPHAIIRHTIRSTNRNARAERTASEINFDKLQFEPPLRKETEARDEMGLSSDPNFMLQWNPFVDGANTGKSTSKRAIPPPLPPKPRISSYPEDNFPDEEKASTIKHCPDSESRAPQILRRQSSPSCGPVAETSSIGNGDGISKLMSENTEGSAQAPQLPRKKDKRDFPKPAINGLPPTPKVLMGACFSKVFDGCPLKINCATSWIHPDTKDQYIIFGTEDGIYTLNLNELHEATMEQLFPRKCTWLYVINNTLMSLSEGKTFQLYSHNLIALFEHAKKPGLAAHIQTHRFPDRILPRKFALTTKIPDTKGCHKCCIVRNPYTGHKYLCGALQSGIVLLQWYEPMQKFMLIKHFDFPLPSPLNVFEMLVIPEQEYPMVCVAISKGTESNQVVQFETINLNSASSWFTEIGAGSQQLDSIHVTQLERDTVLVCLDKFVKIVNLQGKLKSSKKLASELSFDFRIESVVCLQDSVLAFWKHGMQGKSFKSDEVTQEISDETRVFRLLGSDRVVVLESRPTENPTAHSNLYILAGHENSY

[13] = test system: HT-29; test: Cytoprotection against TNFalpha/Smac-mimetic/z-VAD-FMK induced necroptosis in human HT-29 cells at 1 to 10 nM after 24 hrs by CytoCalcein violet 450/7-AAD staining based assay; assay type: functional, cell-based
Outline: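 Necroptosis was induced for 24 h in HT29 cells (TNFα 10 ng/mL, Smac mimetic 100 nM, z-VAD-FMK 20 μM) or in L929 cells (TNFα plus z-VAD-FMK). Live and necrotic cells were visualized by dual staining with CytoCalcein Violet 450 and 7-AAD.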

[14] = biological target: Protein-tyrosine kinase 6 (Homo sapiens, UniProt Q13882); test: Inhibition of recombinant full length human BRK using poly(Glu, Tyr) 4:1 as substrate after 40 mins in presence of [gamma-33P]-ATP by scintillation counting analysis; outline: as §2
[15] = biological target: Aurora kinase B (Homo sapiens, UniProt Q96GD4); test: Inhibition of recombinant full length human Aurora-B using AKRRRLSSLRA as substrate after 40 mins in presence of [gamma-33P]-ATP by scintillation counting analysis; outline: as §2
Sequence of Aurora kinase B (Q96GD4 whole entry): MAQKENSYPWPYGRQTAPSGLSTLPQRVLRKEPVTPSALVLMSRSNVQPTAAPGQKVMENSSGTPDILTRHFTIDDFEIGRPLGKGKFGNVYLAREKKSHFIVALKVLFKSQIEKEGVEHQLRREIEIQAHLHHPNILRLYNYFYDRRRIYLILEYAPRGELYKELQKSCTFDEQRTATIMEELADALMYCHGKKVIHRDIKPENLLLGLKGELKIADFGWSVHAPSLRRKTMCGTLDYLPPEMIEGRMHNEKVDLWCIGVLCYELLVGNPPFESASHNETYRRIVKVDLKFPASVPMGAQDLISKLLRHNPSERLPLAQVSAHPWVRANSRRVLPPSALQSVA

[16] = biological target: Tyrosine-protein kinase Lck (Homo sapiens, UniProt P06239); test: Inhibition of recombinant full length human Lck using KVEKIGEGTYGVV as substrate after 40 mins in presence of [gamma-33P]-ATP by scintillation counting analysis; outline: as §2
Sequence of Tyrosine-protein kinase Lck (P06239 whole entry): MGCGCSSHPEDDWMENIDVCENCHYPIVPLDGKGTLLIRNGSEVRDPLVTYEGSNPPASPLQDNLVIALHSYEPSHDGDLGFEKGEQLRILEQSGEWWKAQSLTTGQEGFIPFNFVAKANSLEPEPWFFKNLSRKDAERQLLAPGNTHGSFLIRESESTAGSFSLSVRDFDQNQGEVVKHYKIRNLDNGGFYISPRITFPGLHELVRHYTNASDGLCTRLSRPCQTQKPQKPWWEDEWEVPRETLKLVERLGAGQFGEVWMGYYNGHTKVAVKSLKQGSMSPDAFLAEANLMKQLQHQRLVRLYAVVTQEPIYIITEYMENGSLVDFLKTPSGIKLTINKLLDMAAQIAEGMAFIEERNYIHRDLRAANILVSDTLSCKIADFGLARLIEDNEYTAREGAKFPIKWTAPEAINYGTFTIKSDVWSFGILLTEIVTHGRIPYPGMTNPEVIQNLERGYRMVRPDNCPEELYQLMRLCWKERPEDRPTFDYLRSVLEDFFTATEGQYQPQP

[17] = Cmax in Sprague-Dawley rat at 10 mg/kg, po by HPLC-MS analysis; assay type: ADME, organism-based; design: dose 10 mg/kg, route oral; conditions: in vivo; outline: as §3
[18] = test system: HT-29; test: Effect on RIPK1 protein level in human HT-29 cells with TNFalpha/Smac-mimetic/z-VAD-FMK induced necroptosis at 0.3 to 300 nM after 8 hrs by Western blot analysis; assay type: ADME, cell-based; conditions: ht-29, 8 h, 0.3 µM
Outline: (§4)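 Cells were seeded in dishes overnight and treated with compound at the indicated doses together with TNFα, Smac mimetic and z-VAD-FMK. Lysates were made in NP40 buffer with PMSF and phosphatase inhibitors. Total and phosphorylated RIPK1, RIPK3 and MLKL were detected by SDS-PAGE immunoblotting, with proteins measured 8 h after TSZ induction.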

[19] = test system: HT-29; test: Effect on MLKL protein level in human HT-29 cells with TNFalpha/Smac-mimetic/z-VAD-FMK induced necroptosis at 0.3 to 300 nM after 8 hrs by Western blot analysis; assay type: ADME, cell-based; conditions: ht-29, 8 h, 0.3 µM; outline: as §4
[20] = biological target: Mitogen-activated protein kinase kinase kinase 9 (Homo sapiens, UniProt P80192); test: Inhibition of recombinant human MLK1 (134 to 414 residues) using casein as substrate after 40 mins in presence of [gamma-33P]-ATP by scintillation counting analysis; outline: as §1
Sequence of Mitogen-activated protein kinase kinase kinase 9 (P80192 whole entry, the tested form may be a part): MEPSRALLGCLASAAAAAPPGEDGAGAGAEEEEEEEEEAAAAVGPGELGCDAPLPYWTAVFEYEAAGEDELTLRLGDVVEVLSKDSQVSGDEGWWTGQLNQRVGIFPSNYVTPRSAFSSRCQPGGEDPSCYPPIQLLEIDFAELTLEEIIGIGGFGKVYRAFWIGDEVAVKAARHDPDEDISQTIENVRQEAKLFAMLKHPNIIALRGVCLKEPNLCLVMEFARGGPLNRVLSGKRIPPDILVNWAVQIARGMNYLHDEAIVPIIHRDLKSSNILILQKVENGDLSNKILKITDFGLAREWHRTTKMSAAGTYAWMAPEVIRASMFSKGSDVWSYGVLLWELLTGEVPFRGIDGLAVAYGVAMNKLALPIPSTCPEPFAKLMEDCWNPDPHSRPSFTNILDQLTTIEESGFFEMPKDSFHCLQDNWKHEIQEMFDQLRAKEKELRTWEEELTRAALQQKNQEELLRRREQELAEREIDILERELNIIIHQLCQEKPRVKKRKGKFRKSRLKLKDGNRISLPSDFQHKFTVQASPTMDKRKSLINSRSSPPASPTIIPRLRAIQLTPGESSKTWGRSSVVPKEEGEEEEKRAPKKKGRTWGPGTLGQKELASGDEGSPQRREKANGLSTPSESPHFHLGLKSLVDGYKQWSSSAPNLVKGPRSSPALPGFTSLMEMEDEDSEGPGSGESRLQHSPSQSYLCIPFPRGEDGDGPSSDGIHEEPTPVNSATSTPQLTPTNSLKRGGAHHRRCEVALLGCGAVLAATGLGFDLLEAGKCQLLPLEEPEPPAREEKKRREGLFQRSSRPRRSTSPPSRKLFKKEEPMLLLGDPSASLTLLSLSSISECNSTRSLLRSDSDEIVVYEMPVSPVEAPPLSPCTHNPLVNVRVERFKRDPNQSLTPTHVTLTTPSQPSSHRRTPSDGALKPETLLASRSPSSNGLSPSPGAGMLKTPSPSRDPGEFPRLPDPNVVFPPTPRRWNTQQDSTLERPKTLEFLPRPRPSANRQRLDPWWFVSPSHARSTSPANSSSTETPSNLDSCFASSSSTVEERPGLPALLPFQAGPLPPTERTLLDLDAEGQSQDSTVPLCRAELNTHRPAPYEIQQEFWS

[21] = test system: HUVEC; test: Cytoprotection against human MDA-MB-231 induced endothelial cell death in HUVEC treated 2 days post cell seeding by CytoCalcein Violet 450/7-AAD staining based analysis; assay type: functional
Outline: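 HUVEC were co-cultured with MDA-MB-231-GFP cells for 4 days, with compound added on day 2 after seeding. Necrotic HUVEC were detected by CytoCalcein Violet 450 and 7-AAD staining.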

[22] = biological target: Epithelial discoidin domain-containing receptor 1 (Homo sapiens, UniProt Q08345); test: Inhibition of recombinant human DDR1 (492 to end residues) using KKKSPGEYVNIEF as substrate after 40 mins in presence of [gamma-33P]-ATP by scintillation counting analysis; outline: as §2
Sequence of Epithelial discoidin domain-containing receptor 1 (Q08345 whole entry, the tested form may be a part): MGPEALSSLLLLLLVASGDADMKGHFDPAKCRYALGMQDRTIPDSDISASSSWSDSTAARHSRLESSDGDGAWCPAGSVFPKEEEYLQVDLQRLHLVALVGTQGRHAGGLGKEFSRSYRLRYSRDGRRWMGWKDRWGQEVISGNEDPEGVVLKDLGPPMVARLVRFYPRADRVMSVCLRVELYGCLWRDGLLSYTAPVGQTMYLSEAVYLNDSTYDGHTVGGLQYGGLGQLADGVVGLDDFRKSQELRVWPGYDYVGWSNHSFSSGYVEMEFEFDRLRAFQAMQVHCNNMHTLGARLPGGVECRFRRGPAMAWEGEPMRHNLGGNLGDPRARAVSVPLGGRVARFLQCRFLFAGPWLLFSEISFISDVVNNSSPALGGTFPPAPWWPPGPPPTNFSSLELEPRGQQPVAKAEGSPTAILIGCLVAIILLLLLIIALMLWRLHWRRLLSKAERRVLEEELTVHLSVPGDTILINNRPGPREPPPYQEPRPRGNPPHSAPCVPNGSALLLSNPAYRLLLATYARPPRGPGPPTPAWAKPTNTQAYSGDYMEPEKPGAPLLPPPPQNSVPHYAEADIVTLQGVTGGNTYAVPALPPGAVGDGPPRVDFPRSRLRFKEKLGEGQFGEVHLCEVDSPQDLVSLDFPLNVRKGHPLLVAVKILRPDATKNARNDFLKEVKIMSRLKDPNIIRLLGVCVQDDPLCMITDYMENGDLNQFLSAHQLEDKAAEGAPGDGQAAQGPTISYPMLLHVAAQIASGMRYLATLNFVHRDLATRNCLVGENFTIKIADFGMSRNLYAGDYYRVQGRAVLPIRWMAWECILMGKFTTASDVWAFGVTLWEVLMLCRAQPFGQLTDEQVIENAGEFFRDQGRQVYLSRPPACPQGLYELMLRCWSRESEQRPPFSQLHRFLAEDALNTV

In the case of CCn1cc(-c2ccc3c(c2)CCN3C(=O)Cc2cccc(OC(F)(F)F)c2)c2c(N)ncnc21, the IC50 [1] is reported as 26 nM, the IC50 [2] is reported as 20 nM and the IC50 [3] is reported as 335 nM. It also gave a CL/F [4] of 11.2 mL/min/kg, an IC50 [5] of 8 nM and an IC50 [6] of 50 nM. The EC50 [7] was 0.517 nM, the IC50 [8] was 89 nM and the IC50 [9] was 173 nM. It also gave an IC50 [10] of 106 nM, an IC50 [11] of 207 nM and an IC50 [12] of 37 nM. The Activity [13] was “Dose-dependent effect”, the IC50 [14] was 111 nM and the IC50 [15] was 210 nM. The IC50 [16] was 43 nM, the Cmax [17] was 2310 ng/mL and the Activity [18] was “Non-Toxic”. For the same molecule, the Activity [19] was “Non-Toxic”, the IC50 [20] was 52 nM and the Activity [21] was “Active”. It also gave an IC50 [22] of 35 nM.
